Data set [1] can be described thus: Biodistribution in CD1 mouse thymus assessed per gram of wet tissue at 400 to 600 kBq, iv after 60 mins post-injection by gamma counting in presence of 1 mg/kg, ip sigma 1/sigma 2 receptor antagonist haloperidol treated before compound addition. The data set is classed as organism-based. The arrangement: route intravenous. Conditions: in vivo, 1 h. The method in brief: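 They were killed at 60 min pi, and organs were weighed and γ-counted as % ID/g wet tissue. Comparison with controls used Student's t test (independent, two-tailed).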

A further data set relates to Kidney. In words: Biodistribution in CD1 mouse kidney assessed per gram of wet tissue at 400 to 600 kBq, iv after 30 mins post-injection by gamma counting. In kind it is ADME, organism-based. As to conditions: in vivo, 0.5 h. The method in brief:
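Female CD-1 mice (~8-12 weeks, 20-28 g) were fasted 24 h with free water. Conscious mice got 400-600 kBq [¹⁸F] tracer in saline by tail vein. At 5, 30, 60 or 120 min (n=4-5 per time) they were anesthetized, blood and urine sampled, then killed by cervical dislocation. Organs were weighed and γ-counted, giving % ID/g wet tissue.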

Results on one compound are retold here after ChEMBL document CHEMBL1154191, “Evaluation of spirocyclic 3-(3-fluoropropyl)-2-benzofurans as sigma1 receptor ligands for neuroimaging with positron emission tomography” (J Med Chem, 2009).

On to `[18F]CCCC1OC2(CCN(Cc3ccccc3)CC2)c2ccccc21` (configuration not stated), for which the Drug uptake came out at 2.36 %ID in data set [1] and 7.49 %ID in the data set with Kidney.
